# Calls of active or inactive are those of the source. No cut-off for these calls is given here.
# Assays:
# [1] = species on record: Sus scrofa; assay: Inhibition of pig trypsin up to 30 uM
# Procedure, shortened: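 Porcine pancreatic trypsin was run as the chymotrypsin assay: 50 mM Tris-HCl/100 mM NaCl/1 mM CaCl2, pH 7.8, with 10 min preincubation with sample in DMSO at 37 °C. Nα-benzoyl-DL-arginine-4-nitroanilide was the substrate. Absorbance at 405 nm was followed every 5 min for 30 min. Tests were done in triplicate, with PMSF as positive control.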
# [2] = Inhibition of bovine alpha chymotrypsin; set-up: species or system Bos taurus
# Procedure, shortened: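 Bovine pancreatic alpha-chymotrypsin, 1 mg/mL stock in 50 mM Tris-HCl/100 mM NaCl/1 mM CaCl2, pH 7.8. Enzyme was preincubated with test sample in DMSO at 37 °C for 10 min. Then N-succinyl-Gly-Gly-Phe-p-nitroanilide was added at 0.75 mM final (≈Km). Absorbance rise at 405 nm was read every 5 min for 30 min. Samples were log/2 dilutions from 1 mM to 100 pM stocks, in triplicate, with PMSF as positive control.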
# [3] = Inhibition of pig elastase; set-up: species or system Sus scrofa
# Procedure, shortened: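 Porcine pancreatic elastase, 75 µg/mL stock in Tris-HCl pH 8.0. Enzyme was preincubated with test sample (5% DMSO final) at 30 °C for 20 min. Then N-succinyl-Ala-Ala-Ala-p-nitroanilide was added at 1.5 mM final (Km). Absorbance increase at 405 nm was read every 5 min for 30 min. Dilution series in DMSO ran from 1 mM to 100 pM, in triplicate, with PMSF as positive control.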
SMILES,Activity [1],IC50 [2],IC50 [3]
C/C=C1\NC(=O)[C@@H](NC(=O)[C@H](CCc2ccc(O)cc2)NC(=O)[C@H](C)NC(=O)[C@H](O)CO)[C@@H](C)OC(=O)[C@H](C(C)C)NC(=O)[C@H](Cc2ccc(O)cc2)N(C)C(=O)[C@H](Cc2ccccc2)N2C(=O)[C@H](CC[C@H]2O)NC1=O [LYNGBYASTATIN 5],inactive,2800 nM,3.2 nM
C/C=C1\NC(=O)[C@@H](NC(=O)[C@H](CCc2ccc(O)cc2)NC(=O)[C@H](C)NC(=O)[C@H](O)COS(=O)(=O)O)[C@@H](C)OC(=O)[C@H](C(C)C)NC(=O)[C@H](Cc2ccc(O)cc2)N(C)C(=O)[C@H](Cc2ccccc2)N2C(=O)[C@H](CC[C@H]2OC)NC1=O [LYNGBYASTATIN 6],inactive,2500 nM,3.3 nM
C/C=C1\NC(=O)[C@@H](NC(=O)[C@H](CCC(N)=O)NC(=O)CCCCC)[C@@H](C)OC(=O)[C@H](C(C)C)NC(=O)[C@H](Cc2ccc(O)cc2)N(C)C(=O)[C@H](Cc2ccccc2)N2C(=O)[C@H](CC[C@H]2O)NC1=O [LYNGBYASTATIN 7],inactive,,
C/C=C1\NC(=O)[C@@H](NC(=O)[C@H](CCC(N)=O)NC(=O)CCC)[C@@H](C)OC(=O)[C@H](C(C)C)NC(=O)[C@H](Cc2ccc(O)cc2)N(C)C(=O)[C@H](Cc2ccccc2)N2C(=O)[C@H](CC[C@H]2O)NC1=O [SOMAMIDE B],inactive,4200 nM,9.5 nM

# From ChEMBL document CHEMBL1141316, “Lyngbyastatins 5-7, potent elastase inhibitors from Floridian marine cyanobacteria, Lyngbya spp” (J Nat Prod, 2007)
